Test system: ABCG2-transfected HEK293 cells
Experiment: Sensitization of ABCG2-transfected cells to mitoxantrone, MTT assay
Type: cell-based, human
Settings: no chalcone
Outline: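 ABCG2-transfected (resistant) and empty-vector (sensitive) HEK293 cells seeded at 1 × 10^4 cells/well and incubated overnight. Then grown 72 h at 37°C, 5% CO2 with increasing mitoxantrone; resistant cells ran with or without 1 μM test compound. Survival read by MTT against 0.1% DMSO medium controls. At least three replicates; mitoxantrone IG50 from fitted curves.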

O=C1c2c(O)ccc(O)c2C(=O)c2c(NCCNCCO)ccc(NCCNCCO)c21 [mitoxantrone, Mitoxantrone]
IG50 of mitoxantrone, resistant cells (ABCG2-transfected resistant cells): 82.8 ± 21.7 nM | IG50 of mitoxantrone, sensitive control cells (sensitive control HEK293 cells (empty vector)): 14.5 ± 3.6 nM
